Measurements gathered from unrelated publications.
Protocols differ between the studies behind these lines.
Target: Serine/threonine-protein kinase PLK2 (PLK2, Homo sapiens, UniProt Q9NYY3)

CC(C)(O)[C@H]1CC[C@H](Nc2ccc3ncc(-c4cccc(C(F)(F)F)c4)n3n2)CC1  remaining activity (enzyme activity, inhibitor; 1 µM): 93.5%
COc1cc(Cl)c(C(=O)N[C@@H](CN[C@H]2CC[C@@H](N)CC2)Cc2ccc(C#N)cc2)cc1-c1ccc(CN[C@H](C)c2ccc(C)cc2)o1  remaining activity (enzyme activity, inhibitor; 1 µM): 96%
CCCCN(CCCC)C(=O)CN1C[C@@H](c2cc(OC)c3c(c2)OCO3)[C@H](C(=O)O)[C@H]1CC(C)(C)CCC  remaining binding (cell-free assay, competition with immobilised ligand; 1 µM): 98.4%
CC(C)(C)c1nc2c(s1)c1nc(N)ncc1c1ccc(NS(=O)(=O)c3c(F)cccc3F)c(F)c12  remaining activity (enzyme activity, inhibitor, radiometric; 1 µM): 91%
CC(=O)C1=C(C)N(c2cccc(C(F)(F)F)c2)C(=O)N[C@@H]1c1ccc(C#N)nc1  remaining binding (cell-free assay, competition with immobilised ligand; 1 µM): 97.8%
CCN(CC)CCNC(=O)c1c(C)[nH]c(/C=C2\C(=O)Nc3ccc(F)cc32)c1C  inhibition (enzyme activity, inhibitor; 0.3 µM): -2%
COc1cc(-c2cn(C3CCc4c(F)cccc4N(CC(F)(F)F)C3=O)nn2)ccc1-n1cnc(C)c1 (stereo not drawn)  remaining binding (cell-free assay, competition with immobilised ligand; 1 µM): 100%
O=C1NC(=O)c2cc(Nc3ccc(F)cc3)c(Nc3ccc(F)cc3)cc21  remaining signal (cell-free assay; 0.5 µM): 99.6%
CN1CC(Oc2cnc(C#N)cc2-c2ccn3nc(NC(=O)C4CC4)cc3c2)C1  inhibition (enzyme activity, inhibitor; 1 µM): 1%
CC/C(=N\NC(=O)NCc1cccc(O)c1)c1ccc(O)c(C)c1O  inhibition (enzyme activity, inhibitor; 0.1 µM): 1.3%
Cc1sc(C(=O)NC2COC2)cc1-n1cc(NC(=O)Nc2c(F)cccc2Cl)cn1  remaining activity (enzyme activity, inhibitor; 10 µM): 95.2%
CN(C)c1nccc(-c2cnc3ncccn23)n1  remaining binding (binding; 1 µM): 66%
CO[C@H]1CC[C@H](CNc2ccc(S(=O)(=O)NC(=O)c3ccc(N4CCN(CC5=C(c6ccc(Cl)cc6)CC(C)(C)CC5)CC4)cc3Oc3cnc4[nH]ccc4c3)cc2[N+](=O)[O-])CC1  remaining binding (cell-free assay, competition with immobilised ligand; 1 µM): 100%
C[S+]([O-])c1ccc(-c2nc(-c3ccncc3)c(-c3ccc(F)cc3)[nH]2)cc1 (stereo not drawn)  remaining signal (cell-free assay; 0.5 µM): 95.6%
CO[C@@H](C)c1c(Nc2ccc([C@H](N(C)C(=O)C3CCS(=O)(=O)CC3)C(F)(F)F)cc2)cnc2cc(Cl)nn12  remaining binding (cell-free assay, competition with immobilised ligand; 1 µM): 100%
Cc1ccc(Nc2nccc(N(C)c3ccc4c(C)n(C)nc4c3)n2)cc1S(N)(=O)=O  inhibition (enzyme activity, inhibitor; 10 µM): -4%
COc1cc(-c2cn(C3CCc4ccccc4N(CC(F)(F)F)C3=O)nn2)ccc1-n1ccc(C)n1 (stereo not drawn)  remaining binding (cell-free assay, competition with immobilised ligand; 1 µM): 100%
CNC(=O)c1cc(Oc2ccc(NC(=O)Nc3ccc(Cl)c(C(F)(F)F)c3)cc2)ccn1  inhibition (enzyme activity, inhibitor; 10 µM): 15%
O=C(O)[C@H]1[C@H](Cn2nnc3ccccc3c2=O)CC[C@@H]1C(=O)c1ccc(OCCC2CCOCC2)cc1  remaining binding (cell-free assay, competition with immobilised ligand; 1 µM): 100%
COc1cc2ncnc(Nc3ccc(Oc4ccccc4)cc3C)c2cc1OC  inhibition (enzyme activity, inhibitor; 1 µM): 5%
CCOc1cc(-c2nncn2C)ccc1Nc1ncc2cc(C)nc(NCC(C)(C)C)c2n1  inhibition (enzyme activity, inhibitor, FRET; 1 µM): < 15%
O=C1Nc2ccc(Cl)cc2C1=Cc1cc(Cl)c(O)c(Cl)c1  remaining signal (cell-free assay; 0.5 µM): 95.4%
COc1cc(-c2cc(-c3ccc(N4CCNCC4)cc3)cnc2C)cc(OC)c1OC  inhibition (enzyme activity, inhibitor; 0.1 µM): 7%
Cc1cnc(NC2CCOCC2)nc1-n1cnc(C(=O)NC(CN)c2cc(F)cc(Cl)c2)c1 (stereo not drawn)  remaining activity (enzyme activity, inhibitor, radiometric; 1 µM): 69%
